# Results taken from paper PMC11393732 (RSC Medicinal Chemistry, 2024).
# Columns and labels:
# [1] = molecular target: T1, KDM3B (Homo sapiens, UniProt Q7LBC6); assay: Western blot KDM3B degradation in HCP-1 cells; type: cell-based
# [2] = tested on: CRL-1790 cells; assay: CCK-8 based toxicity assay; type: cell-based, human
# How it was run: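 Non-malignant human colon epithelial CRL-1790 cells grown in EMEM with 10% FBS and 1% pen–strep at 37 °C and 5% CO2. Seeded at 3 × 10^3 cells/well in 96-well plates, then exposed to test compound. Viability read by CCK-8 at 48 h as OD 450 nm. TD50 derived from the dose–response.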
# [3] = molecular target: T2, KDM3A (Homo sapiens, UniProt Q9Y4C1); assay: Western blot KDM3A degradation in HCP-1 cells; type: cell-based
# T2 sequence (Q9Y4C1 1-1321): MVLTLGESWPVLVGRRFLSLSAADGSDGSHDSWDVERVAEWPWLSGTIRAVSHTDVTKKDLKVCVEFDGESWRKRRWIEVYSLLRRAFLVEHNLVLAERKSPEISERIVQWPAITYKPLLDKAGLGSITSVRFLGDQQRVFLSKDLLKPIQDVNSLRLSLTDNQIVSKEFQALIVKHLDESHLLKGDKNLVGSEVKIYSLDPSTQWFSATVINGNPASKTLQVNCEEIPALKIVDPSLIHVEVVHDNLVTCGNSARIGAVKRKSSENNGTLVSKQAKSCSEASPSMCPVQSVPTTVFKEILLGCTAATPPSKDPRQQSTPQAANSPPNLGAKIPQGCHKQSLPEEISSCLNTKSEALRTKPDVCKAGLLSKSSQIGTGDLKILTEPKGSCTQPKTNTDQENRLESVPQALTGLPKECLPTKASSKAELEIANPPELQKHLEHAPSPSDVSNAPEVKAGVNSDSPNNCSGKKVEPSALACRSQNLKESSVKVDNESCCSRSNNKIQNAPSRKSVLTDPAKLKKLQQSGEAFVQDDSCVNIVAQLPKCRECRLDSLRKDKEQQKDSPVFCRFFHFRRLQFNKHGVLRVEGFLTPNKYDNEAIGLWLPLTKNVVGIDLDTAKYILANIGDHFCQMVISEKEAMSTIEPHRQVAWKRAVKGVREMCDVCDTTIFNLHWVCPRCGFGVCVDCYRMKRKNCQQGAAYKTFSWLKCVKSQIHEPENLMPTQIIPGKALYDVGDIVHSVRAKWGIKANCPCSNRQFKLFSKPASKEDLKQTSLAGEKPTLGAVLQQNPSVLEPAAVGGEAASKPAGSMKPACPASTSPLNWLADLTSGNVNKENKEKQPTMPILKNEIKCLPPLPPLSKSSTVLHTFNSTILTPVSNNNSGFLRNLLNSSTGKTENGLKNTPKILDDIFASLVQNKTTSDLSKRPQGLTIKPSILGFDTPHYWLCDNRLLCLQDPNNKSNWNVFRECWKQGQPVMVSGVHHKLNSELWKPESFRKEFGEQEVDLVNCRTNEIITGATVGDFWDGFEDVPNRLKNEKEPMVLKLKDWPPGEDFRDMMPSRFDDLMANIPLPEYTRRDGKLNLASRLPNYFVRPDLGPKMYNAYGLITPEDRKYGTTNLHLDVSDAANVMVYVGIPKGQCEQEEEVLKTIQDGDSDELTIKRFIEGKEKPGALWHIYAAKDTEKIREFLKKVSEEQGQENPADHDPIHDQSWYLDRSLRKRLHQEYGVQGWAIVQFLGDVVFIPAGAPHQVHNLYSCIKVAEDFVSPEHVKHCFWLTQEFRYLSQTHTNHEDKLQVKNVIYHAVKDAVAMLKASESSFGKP
# [4] = tested on: Wnt target genes in SW480 cells; assay: RT-qPCR of Wnt target gene expression in SW480; type: cell-based, human
# How it was run: (§1)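 Cells in 6-well plates exposed to test compound for 16 h. Total RNA extracted; 1 μg reverse-transcribed with M-MuLV and random hexamers. SYBR Green qPCR for the named genes, quantified by 2ΔΔct against tubulin. Mean ± SD; unpaired two-tailed Student's t-test.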
# [5] = tested on: HCP-1 cells; assay: Clonogenic assay HCP-1; type: cell-based, human; conditions: HCP-1, 2 weeks
# How it was run: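 Cells kept in DMEM with 10% FBS and 1% pen–strep, seeded at 500 cells/well and dosed with test compound once attached. Medium refreshed every 3 days for 2 weeks. Colonies stained with 0.5% crystal violet and photographed. ED50 obtained by image analysis.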
# [6] = molecular target: T2, KDM3A; assay: IHC of HCP-1 xenograft tumors, KDM3A; type: in vivo, mice
# How it was run: (§2)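 Tumours came from ALDHHigh HCP-1 xenografts in NSG mice given test compound IP (3, 10 or 35 mg kg−1) for 16 days. Paraffin sections were deparaffinised and rehydrated, then antigen-unmasked. Peroxidase blocked; sections blocked 1 h in 10% goat serum. Primary antibody overnight at 4 °C, biotinylated secondary 30 min at RT, avidin–biotin peroxidase detection, hematoxylin counterstain.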
# [7] = molecular target: GSPT1 (Homo sapiens, UniProt P15170); assay: Western blot neo-substrate GSPT1 degradation in SW480 cells; type: cell-based; conditions: 16 hours
# [8] = tested on: CCND1; assay: IHC of HCP-1 xenograft tumors, CCND1; type: in vivo, mice; conditions: HCP-1 xenograft tumor tissues
# How it was run: as §2
# [9] = molecular target: T1, KDM3B; assay: Western blot KDM3B degradation in SW480 cells; type: cell-based
# How it was run: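 SW480 cells exposed to test compound for 16 h, then total lysates protein-normalised and run on SDS-PAGE. Semi-dry transfer to PVDF, 1 h block in 5% milk. Primary antibody overnight at 4 °C in 1% milk, secondary 1 h at RT, TBST washes, α-tubulin as loading control. Rescue arms co-treated with MLN4924 (1 μM) or pomalidomide (100 μM). Test compound at 0.1 μM for the KDM3A blot and 1 μM for the KDM3B blot.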
# [10] = tested on: Wnt target genes in HCP-1 cells; assay: RT-qPCR of Wnt target gene expression in HCP-1; type: cell-based, human
# How it was run: as §1
# [11] = tested on: ALDH^high-HCP-1 CSCs; assay: Tumor sphere formation assay HCP-1; type: cell-based, human; conditions: 2 weeks
# How it was run: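 Trypsinised cells passed through a 40 μm strainer and stained with ALDEFLUOR. ALDHHigh cells sorted by FACS, with DEAB-treated cells as gating control. Plated at 1000 cells/well on ultra-low attachment in serum-free MEBM containing 2% B27, 20 ng mL−1 EGF, 10 ng mL−1 FGF, 1 ng mL−1 hydrocortisone, 5 μg mL−1 insulin and 100 μM β-mercaptoethanol. Dosed 1 h after plating; medium renewed at 1 week. Spheres >40 μm counted at 2 weeks for ED50.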
# T1 sequence (Q7LBC6 whole entry): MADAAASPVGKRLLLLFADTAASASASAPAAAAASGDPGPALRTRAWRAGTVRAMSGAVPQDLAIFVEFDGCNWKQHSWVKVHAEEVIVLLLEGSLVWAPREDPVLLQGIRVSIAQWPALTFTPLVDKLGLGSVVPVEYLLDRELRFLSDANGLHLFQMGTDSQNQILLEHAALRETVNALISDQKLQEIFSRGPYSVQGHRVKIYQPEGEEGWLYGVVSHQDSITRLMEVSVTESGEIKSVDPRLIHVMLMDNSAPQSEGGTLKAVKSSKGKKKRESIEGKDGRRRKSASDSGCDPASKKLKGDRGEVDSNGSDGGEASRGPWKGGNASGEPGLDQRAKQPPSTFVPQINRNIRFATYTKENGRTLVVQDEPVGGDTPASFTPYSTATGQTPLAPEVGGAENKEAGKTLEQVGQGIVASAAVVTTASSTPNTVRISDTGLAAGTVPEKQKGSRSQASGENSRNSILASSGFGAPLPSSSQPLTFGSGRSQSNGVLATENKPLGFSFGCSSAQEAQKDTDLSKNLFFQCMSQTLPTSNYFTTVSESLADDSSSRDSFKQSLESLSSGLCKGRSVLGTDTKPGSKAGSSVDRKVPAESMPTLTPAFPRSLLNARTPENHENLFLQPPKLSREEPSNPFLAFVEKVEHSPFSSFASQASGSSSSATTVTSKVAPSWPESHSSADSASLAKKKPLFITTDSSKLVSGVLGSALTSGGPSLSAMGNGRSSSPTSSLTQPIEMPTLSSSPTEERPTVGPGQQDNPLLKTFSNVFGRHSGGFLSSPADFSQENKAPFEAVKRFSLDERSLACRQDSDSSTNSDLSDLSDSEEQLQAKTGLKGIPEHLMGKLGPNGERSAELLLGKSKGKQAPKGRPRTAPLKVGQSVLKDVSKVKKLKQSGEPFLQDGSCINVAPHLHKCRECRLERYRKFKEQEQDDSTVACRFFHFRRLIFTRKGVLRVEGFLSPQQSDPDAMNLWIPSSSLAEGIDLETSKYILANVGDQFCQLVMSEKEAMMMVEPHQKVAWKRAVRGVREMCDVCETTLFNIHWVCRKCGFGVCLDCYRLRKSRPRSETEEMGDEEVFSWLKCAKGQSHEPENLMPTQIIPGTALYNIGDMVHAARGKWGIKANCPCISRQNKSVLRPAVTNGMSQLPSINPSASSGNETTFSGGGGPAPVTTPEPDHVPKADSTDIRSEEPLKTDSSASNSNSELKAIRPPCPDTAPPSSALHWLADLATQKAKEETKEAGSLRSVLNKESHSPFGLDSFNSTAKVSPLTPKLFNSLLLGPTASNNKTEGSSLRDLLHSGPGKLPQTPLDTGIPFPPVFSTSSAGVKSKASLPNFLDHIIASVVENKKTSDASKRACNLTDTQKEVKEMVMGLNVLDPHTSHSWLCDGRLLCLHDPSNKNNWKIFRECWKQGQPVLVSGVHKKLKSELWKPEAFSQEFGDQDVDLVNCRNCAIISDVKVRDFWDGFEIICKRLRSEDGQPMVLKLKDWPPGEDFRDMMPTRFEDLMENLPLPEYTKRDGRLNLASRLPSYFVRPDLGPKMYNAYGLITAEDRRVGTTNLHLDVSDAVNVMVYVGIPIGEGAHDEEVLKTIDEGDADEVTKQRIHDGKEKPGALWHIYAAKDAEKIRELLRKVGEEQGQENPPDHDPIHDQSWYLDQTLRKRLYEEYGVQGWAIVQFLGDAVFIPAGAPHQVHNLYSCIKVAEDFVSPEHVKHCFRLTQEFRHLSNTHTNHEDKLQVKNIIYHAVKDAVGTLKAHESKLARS
# Chain of GSPT1 (Q16531 whole entry): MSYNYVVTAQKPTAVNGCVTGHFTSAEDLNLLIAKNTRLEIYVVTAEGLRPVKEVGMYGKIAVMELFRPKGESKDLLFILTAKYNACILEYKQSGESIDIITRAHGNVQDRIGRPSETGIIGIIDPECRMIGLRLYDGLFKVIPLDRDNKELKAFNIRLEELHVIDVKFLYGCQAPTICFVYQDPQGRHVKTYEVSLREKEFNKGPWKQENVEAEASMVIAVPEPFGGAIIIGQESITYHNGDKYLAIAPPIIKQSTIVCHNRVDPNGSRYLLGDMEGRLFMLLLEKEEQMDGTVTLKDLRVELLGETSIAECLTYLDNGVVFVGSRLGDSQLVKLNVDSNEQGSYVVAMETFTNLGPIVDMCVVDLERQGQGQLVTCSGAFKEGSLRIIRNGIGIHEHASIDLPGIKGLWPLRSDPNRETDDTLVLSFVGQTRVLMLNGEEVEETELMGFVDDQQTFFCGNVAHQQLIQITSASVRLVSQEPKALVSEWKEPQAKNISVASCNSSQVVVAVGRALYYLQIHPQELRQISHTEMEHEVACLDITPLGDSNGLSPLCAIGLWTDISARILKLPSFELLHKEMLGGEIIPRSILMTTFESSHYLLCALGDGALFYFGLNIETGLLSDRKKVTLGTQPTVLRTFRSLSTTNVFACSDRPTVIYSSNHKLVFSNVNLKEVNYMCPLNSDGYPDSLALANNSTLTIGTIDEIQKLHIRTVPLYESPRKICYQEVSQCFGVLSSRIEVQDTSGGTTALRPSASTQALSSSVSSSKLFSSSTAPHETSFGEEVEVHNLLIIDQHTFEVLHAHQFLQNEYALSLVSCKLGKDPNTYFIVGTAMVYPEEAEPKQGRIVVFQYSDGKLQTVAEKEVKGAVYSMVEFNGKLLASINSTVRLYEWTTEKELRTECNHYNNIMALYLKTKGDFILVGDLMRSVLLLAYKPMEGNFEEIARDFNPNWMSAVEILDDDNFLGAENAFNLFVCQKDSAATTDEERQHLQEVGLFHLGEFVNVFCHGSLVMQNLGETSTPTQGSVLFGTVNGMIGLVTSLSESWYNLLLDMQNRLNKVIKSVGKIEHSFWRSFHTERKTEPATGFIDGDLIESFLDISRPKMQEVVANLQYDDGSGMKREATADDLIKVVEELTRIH
# Chain of GSPT1 (Q96SW2 whole entry, further chain): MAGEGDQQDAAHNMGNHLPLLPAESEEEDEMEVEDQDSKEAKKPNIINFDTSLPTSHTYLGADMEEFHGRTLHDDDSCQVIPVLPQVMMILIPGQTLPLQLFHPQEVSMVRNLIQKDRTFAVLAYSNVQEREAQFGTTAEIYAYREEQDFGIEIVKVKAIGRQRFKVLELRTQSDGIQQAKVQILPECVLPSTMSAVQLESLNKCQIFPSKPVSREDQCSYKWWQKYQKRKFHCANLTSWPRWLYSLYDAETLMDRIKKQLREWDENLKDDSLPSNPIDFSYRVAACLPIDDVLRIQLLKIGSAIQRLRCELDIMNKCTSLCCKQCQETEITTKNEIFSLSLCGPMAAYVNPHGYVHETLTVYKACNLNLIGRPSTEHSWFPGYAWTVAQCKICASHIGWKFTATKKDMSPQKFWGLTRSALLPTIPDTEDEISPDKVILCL
# Chain of GSPT1 (P15170 whole entry): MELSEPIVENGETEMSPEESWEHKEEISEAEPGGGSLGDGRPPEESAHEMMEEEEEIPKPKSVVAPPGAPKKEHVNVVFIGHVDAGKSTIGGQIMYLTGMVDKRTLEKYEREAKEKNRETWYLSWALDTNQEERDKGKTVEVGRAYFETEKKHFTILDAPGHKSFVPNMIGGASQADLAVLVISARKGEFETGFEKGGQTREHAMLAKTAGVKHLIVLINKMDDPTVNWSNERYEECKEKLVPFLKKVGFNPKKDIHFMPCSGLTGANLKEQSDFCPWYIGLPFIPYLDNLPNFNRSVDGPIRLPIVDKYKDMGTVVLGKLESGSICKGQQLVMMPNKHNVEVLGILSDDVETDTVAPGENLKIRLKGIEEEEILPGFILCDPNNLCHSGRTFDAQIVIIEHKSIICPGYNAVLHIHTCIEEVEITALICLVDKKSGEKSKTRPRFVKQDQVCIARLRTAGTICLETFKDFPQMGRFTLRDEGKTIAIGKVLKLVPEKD
smiles,measurement,setting,value
"O=C1CCC(N2C(=O)c3cccc(NCCOCCOCCOCCOCCNC(=O)c4ccc(O)c5ncccc45)c3C2=O)C(=O)N1 (stereo not shown) [Compound 4, N-(14-((2-(2,6-Dioxopiperidin-3-yl)-1,3-dioxoisoindolin-4-yl)amino)-3,6,9,12-tetraoxatetradecyl)-8-hydroxyquinoline-5-carboxamide]",KDM3B degradation,[1],potently induce KDM3A and KDM3B degradation
same,cell growth of CRL-1790,"[2]; 60 μM, two-day treatment",not dramatically affected
same,TD50 CRL-1790,"[2]; CCK8 assay, 48 h post drug treatment",285.4 µM
same,KDM3A degradation,[3],potently induce KDM3A and KDM3B degradation
same,"suppression of Wnt target gene expression (AXIN2, DKK1, CCND1)","[4]; SW480, 50 μM, 16-hour treatment, in most cases",≥ 50%
same,"expression of colorectal CSC signature genes (ASCL2, RNF43, ZNRF3, LGR5)","[4]; SW480, 16 hours",strongly inhibited
same,colony formation,[5],potently inhibited the colony formation
same,KDM3A level (IHC) at high dose,[6]; 35 mg kg^−1,slight upregulation of KDM3A
same,KDM3A degradation in vivo (IHC),[6]; HCP-1 xenograft tumor tissues,confirmed the PROTAC-induced KDM3A and KDM3B degradation in vivo
same,GSPT1 degradation,[7],did not induce
same,CCND1 expression (IHC),[8],downregulated
same,Dmax,"[9]; SW480, read-out: Dmax KDM3B",88.5%
same,KDM3B degradation with MLN4924 co-treatment,"[9]; SW480, MLN4924 1 μM, compound 4 1 μM",could be restored by MLN4924
same,KDM3B degradation with pomalidomide or IOX1 co-treatment,"[9]; SW480, pomalidomide 100 μM, compound 4 1 μM",could also be suppressed by either pomalidomide or IOX1
same,KDM3B degradation (western blot),"[9]; SW480 cells, 16 hours",degrades both KDM3A and KDM3B at nanomolar concentrations
same,DC50,"[9]; read-out: DC50 KDMB, SW480 cells, 16 hours",173 nM
same,"suppression of Wnt target gene expression (AXIN2, DKK1, CCND1)","[10]; HCP-1, 50 μM, 16-hour treatment, in most cases",≥ 50%
same,"expression of colorectal CSC signature genes (ASCL2, RNF43, ZNRF3, LGR5)","[10]; HCP-1, 16 hours",strongly inhibited
same,ED50 HCP-1 (tumor sphere formation),[11],280 nM
